Screening data from PubChem BioAssay.
Rows were chosen to be rich in hits. Some 4.3% of all compounds tested hit in one or more screens of this group.
TAAR1 agonist = human TAAR1 agonism; CHO RD-HGA16 TAAR1, Fluo-8 calcium fluorescence; vehicle wells 0%, saturating PEA agonist 100%; Q96RJ0; actives 0.99% (n = 360,000); activation, % at 3 µM; AID 624467;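 active = activation above the mean activation of all test compounds in the run plus 3 SD, cut at about 38% in these data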
Target sequence (Q96RJ0 whole entry, looked up): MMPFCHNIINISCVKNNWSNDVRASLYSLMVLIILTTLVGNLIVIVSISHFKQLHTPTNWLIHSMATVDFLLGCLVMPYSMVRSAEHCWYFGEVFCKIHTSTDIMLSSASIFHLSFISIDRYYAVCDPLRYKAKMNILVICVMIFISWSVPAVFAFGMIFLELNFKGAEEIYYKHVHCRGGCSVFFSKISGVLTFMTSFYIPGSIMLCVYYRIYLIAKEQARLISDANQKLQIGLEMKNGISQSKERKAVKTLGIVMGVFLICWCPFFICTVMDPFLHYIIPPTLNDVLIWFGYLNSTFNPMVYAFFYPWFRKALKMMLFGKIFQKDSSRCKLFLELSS
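Repeats: no replicates (n 1) | Material: CHO-derived RD-HGA16 cells with stable Gα16 and human TAAR1 | Technique: Kinetic Fluo-8 calcium fluorescence | Schedule: 17-24 h seeding, 75 min 37 °C dye, 30 min RT | Evaluation: % activation from peak over basal fluorescence ratio, DMSO-to-PEA scaled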
OX1R antag-1 = blocks the human orexin 1 receptor; O43613; actives 1.8% (n = 330,000); AID 485270; OX1R-expressing cells, FRET antagonist read-out; inhibition, % at 6.6 µM; in the data active = inhibition mostly above about 38%, no sharp cut-off; inactive = mostly below about 40%
CHO parental Ca = counter-screen: ATP calcium response change in parental CHO cells; parental CHO-K1, ATP-induced calcium, Fluo-8 fluorescence; inhibition, % at 5.6 µM; actives 0.63% (n = 330,000);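 active = inhibition above that plate's mean sample inhibition plus 3 SD, cut at about 26% in these data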
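Test system: parental CHO cells; detection: calcium-sensitive Fluo-8 fluorescence; evaluation: percent inhibition of calcium signal; also added: ATP as calcium-mobilizing challenge; repeats: one well per compound; control set: ATP-challenged DMSO wells low, unchallenged DMSO wells high; compound: single nominal dose of 5.6 µM per compound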
OX1R antag-2 = antagonists of human orexin 1 receptor; inhibition, % at 5 µM; CHO/OX1R cells, Fluo-8 calcium fluorescence, orexin A; actives 0.43% (n = 330,000);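 active = inhibition above its plate's threshold, mean inhibition of all tested compounds on the plate plus 3 SD, cut at about 37% in these data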
TAAR1 antagonist = antagonists of human TAAR1; actives 1.5% (n = 360,000); inhibition, % at 3 µM; CHO RD-HGA16 TAAR1, Fluo-8 calcium fluorescence, antagonist; AID 624466; Q96RJ0;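 active = inhibition above a per-plate cutoff, the mean inhibition of test compounds on that plate plus 3 SD, cut at about 49% in these data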
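test system = CHO RD-HGA16 cells bearing hTAAR1 | replication = singlicate | controls = DMSO-only wells and EC80 β-PEA-stimulated wells | reagent = EC80 β-phenethylamine stimulus | read-out basis = percent inhibition of PEA-evoked calcium signal, max/basal emission ratio | schedule = seeding 17-24 h prior, 75-min 37 °C, 30-min RT dye loading | signal = kinetic Fluo-8 calcium fluorescence measurement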
GalR3 antagonist = antagonists of human GalR3; O60755; AID 651719; inhibition, % at 3 µM; HEK293 GalR3-CNG cAMP membrane potential fluorescence; galR3 body fused to GalR1 C-terminus; actives 0.44% (n = 360,000);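 active = inhibition above the screen-wide average plus 3 SD, cut at about 13% in these data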;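 also: forskolin and galanin both at EC90 stimulate the cells; cAMP rise reported by CNG channel membrane potential dye signal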
Target sequence (O60755 1-299 limits assumed): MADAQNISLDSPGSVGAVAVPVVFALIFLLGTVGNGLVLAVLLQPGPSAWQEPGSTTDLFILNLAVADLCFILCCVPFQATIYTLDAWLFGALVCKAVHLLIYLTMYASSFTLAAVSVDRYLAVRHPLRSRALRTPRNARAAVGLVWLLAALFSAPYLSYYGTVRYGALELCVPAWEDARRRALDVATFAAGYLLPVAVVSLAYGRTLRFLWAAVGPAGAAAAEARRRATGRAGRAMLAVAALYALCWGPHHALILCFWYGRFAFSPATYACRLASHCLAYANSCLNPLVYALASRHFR
TAAR1 ag confirm = confirmation of human TAAR1 agonists; actives 82% (n = 2,400); shares compounds with TAAR1 agonist; AID 651783; activation, % at 3 µM; CHO RD-HGA16 TAAR1, Fluo-8 calcium fluorescence; scaled: DMSO 0%, maximal phenethylamine 100%;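 active = activation above a cutoff set at the run's mean compound activation plus 3 SD, cut at about 39% in these data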
Ga16 ag counter = nonselective agonist in parental cells, TAAR1 agonist counter-screen; shares compounds with TAAR1 agonist; CHO-Ga16 parental, Fluo-8 calcium fluorescence; normalized to maximal ATP response, DMSO zero; activation, % at 3 µM; actives 50% (n = 2,400); AID 651787;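 active = activation above the run cutoff, the mean activation over all tested wells plus 3 SD, cut at about 12% in these data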
TAAR1 desens = counter-screen for human TAAR1 agonists: agonists that desensitize TAAR1. inhibition, % at 3 µM. AID 651951. CHO RD-HGA16 hTAAR1, Fluo-8 calcium, beta-PEA response inhibition. shares compounds with TAAR1 agonist. actives 46% (n = 2,400);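 active = inhibition above the run cutoff, the mean inhibition of all test compounds plus 3 SD, cut at about 49% in these data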;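 also: beta-PEA stimulus applied at its EC80; loss of beta-PEA calcium signal after compound pretreatment read as receptor desensitization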
Ga16 nonsel ant = counter-screen for TAAR1 agonists: nonselective Ga16 antagonists; CHO-Ga16 ATP-induced calcium, Fluo-8 fluorescence; actives 39% (n = 2,400); AID 651952; shares compounds with TAAR1 agonist; inhibition, % at 3 µM;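 active = inhibition above the plate's mean compound inhibition plus 3 SD, computed per plate, cut at about 22% in these data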
Hits are given with their value; - = inactive; . = not tested or not shown.

SMILES	TAAR1 agonist	OX1R antag-1	CHO parental Ca	OX1R antag-2	TAAR1 antagonist	GalR3 antagonist	TAAR1 ag confirm	Ga16 ag counter	TAAR1 desens	Ga16 nonsel ant
Nc1ccc(C(=O)O)c(O)c1	-	-	-	-	-	-	.	.	.	.
O=C(NNC(=S)NC(=O)c1cccc([N+](=O)[O-])c1)c1ccc(Br)cc1	99	-	-	-	-	-	107	81	77	44
Cc1ccc(C(=O)NC(=S)NNC(=O)c2cccc([N+](=O)[O-])c2)cc1	83	.	.	.	-	-	101	75	62	35
c1ccc(CCNc2ncnc3nc[nH]c23)cc1	71	-	-	-	-	-	89	-	82	-
CCCCCCCCN1C(=O)[C@@H](CC(=O)NCCc2ccccc2OC)C[C@@]2(C(=O)OC)C1=C[C@H](C1CCCC1)O[C@@H]2C	62.2	.	.	.	-	-	71.7	-	64.3	-
COC(=O)C1=C(C)N(Cc2cccc(C(F)(F)F)c2)C(=NCc2cc(OC)c(OC)c(OC)c2)NC1c1ccc(F)cc1 (configuration not stated)	60	.	.	.	52	-	-	16	-	30
Cc1ccc(S(=O)(=O)n2nc(OC(=O)c3cccc(F)c3)cc2N)cc1	103	-	-	-	-	-	56	38	-	-
CCNC(=S)Nc1cccc([N+](=O)[O-])c1	.	-	-	-	.	.	.	.	.	.
CN(C(=O)CSc1nnc(-c2cccnc2)n1-c1ccccc1F)C1CCS(=O)(=O)C1 (configuration not stated)	-	-	-	-	-	-	.	.	.	.
c1ccc(C[C@H]2CNCCN2CCCCC2CCCCC2)cc1	53	-	-	-	-	-	54	22	-	29
O=C1COc2ccc(S(=O)(=O)N3CCN(c4ccccc4)CC3)cc2N1	-	-	-	-	-	-	.	.	.	.
FC(F)(F)c1cc(CCN2CCNC[C@@H]2c2ccccc2)cc(C(F)(F)F)c1	45	-	-	-	-	-	-	-	-	-
O=C(Nc1ccncc1)C1CC(=O)N(Cc2ccccc2)C1 (configuration not stated)	-	.	.	.	-	-	.	.	.	.
O=C(NCc1cccs1)c1csc([C@@H]2C[C@H](O)[C@@H](CO)O2)n1	-	.	.	.	-	-	.	.	.	.
O=C1NC(c2cccc(C(F)(F)F)c2)c2c(-c3ccccc3)n[nH]c21 (configuration not stated)	-	.	.	.	-	-	.	.	.	.
S=C1NCC(c2ccccc2)S1 (configuration not stated)	-	.	.	.	-	-	.	.	.	.
COC(=O)NC1c2ccccc2Oc2ccc(C)cc21 (configuration not stated)	43	-	-	-	-	-	83	38	76	34
CCOC(=O)c1sc(NC(C)=O)cc1C	-	-	-	-	-	-	.	.	.	.
OCc1ccccc1O[C@@H]1O[C@H](CO)[C@@H](O)[C@H](O)[C@H]1O	-	-	-	-	-	-	.	.	.	.
c1cc(C2OCCO2)cs1	-	.	.	.	-	-	.	.	.	.
CC1NC(=O)NC1CCCCCC(=O)NCCc1ccccc1 (configuration not stated)	48	-	-	-	-	-	78	-	74	-
COc1ccc(CNCCc2ccccc2)cc1OCC(N)=O	52	-	-	-	-	-	75	-	-	-
COc1cc(/C=C2\SC(=Nc3ccccc3)N(Cc3ccco3)C2=O)ccc1OC(C)C(=O)O (configuration not stated)	-	-	-	-	-	-	.	.	.	.
C[C@]12C(=O)N(c3ccc(Cl)cc3)C(=O)N1[C@H]1c3ccccc3OC[C@@H]1[C@H]2c1ccccc1	.	-	-	-	.	.	.	.	.	.
O=C(/C=C/c1ccc(F)cc1)NC(=S)NNC(=O)[C@H]1C[C@@H]1c1ccccc1	132	-	-	-	82	-	88	99	72	66
SMILES	TAAR1 agonist	OX1R antag-1	CHO parental Ca	OX1R antag-2	TAAR1 antagonist	GalR3 antagonist	TAAR1 ag confirm	Ga16 ag counter	TAAR1 desens	Ga16 nonsel ant
Cc1cc(OCC(=O)NNC(=S)NC(=O)c2cccs2)ccc1Cl	103.0	.	.	.	65.0	-	76.8	75.5	58.2	53.5
CCCOc1ccc(C(=O)NNC(=S)NC(=O)c2ccccc2)cc1	161.1	-	56.0	77.8	105.8	-	146.6	117.3	106.4	95.0
O=C(c1ccccc1)C1(c2ccccc2)OC1c1ccccc1 (configuration not stated)	-	.	.	.	-	-	.	.	.	.
COCCN1C(=O)[C@H]2C[C@@]13O[C@H](c1ccccn1)N=C3CC1c3ccccc3C[C@@]12C (some centres not stated)	-	.	.	.	-	-	.	.	.	.
Oc1ccc(Cl)cc1CNn1cnnc1	-	-	-	-	-	-	.	.	.	.
O=[N+]([O-])c1ccc(Cl)c(CN2CCN(c3ncccn3)CC2)c1	-	-	-	-	-	-	.	.	.	.
Cc1ccc(S(=O)(=O)n2nc(OC(=O)c3c(F)cccc3Cl)cc2N)cc1	60	-	-	-	-	-	65	27	-	-
Cc1ccc2c(c1)N(CC(=O)NCC(C)c1ccccc1)C(=O)c1cccnc1O2 (configuration not stated)	56	-	-	-	-	-	74	-	50	-
COc1ccccc1NC(=O)C(=O)NCCC1CCCCN1S(=O)(=O)c1ccc(F)cc1 (configuration not stated)	-	-	-	-	-	-	.	.	.	.
COC(=O)C1=C(C)N(Cc2cccc(C(F)(F)F)c2)C(=NCc2ccc3c(c2)OCO3)NC1c1cccc(F)c1 (configuration not stated)	65	.	.	.	58	-	58	20	68	43
COc1cc(OC)cc(C(=O)NC(=S)NNC(=O)[C@H]2C[C@@H]2c2ccccc2)c1	174	-	-	-	107	-	113	102	89	65
Cc1ccc(-c2cc([C@H]3[C@@H]4C=CCC[C@@]4(C)C(=O)N3Cc3ccccc3)ccc2F)cc1	-	-	-	-	-	-	.	.	.	.
CCOc1cc(C(=O)OCC(=O)Nc2ccc(F)cc2Cl)ccc1OCC(=O)N1CCOCC1	-	.	.	.	-	-	.	.	.	.
